TAAR1 antag = human TAAR1 antagonism; CHO RD-HGA16 TAAR1, Fluo-8 calcium fluorescence, antagonist; Q96RJ0; inhibition, % at 3 µM; AID 624466; 360,000 compounds, 1.5% hits;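 active means inhibition above a per-plate cutoff, the mean inhibition of test compounds on that plate plus 3 SD, cut at about 49% in these data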;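 further: 0% = DMSO plus EC80 beta-PEA response and 100% = DMSO alone without agonist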
Target sequence (Q96RJ0 whole entry, looked up): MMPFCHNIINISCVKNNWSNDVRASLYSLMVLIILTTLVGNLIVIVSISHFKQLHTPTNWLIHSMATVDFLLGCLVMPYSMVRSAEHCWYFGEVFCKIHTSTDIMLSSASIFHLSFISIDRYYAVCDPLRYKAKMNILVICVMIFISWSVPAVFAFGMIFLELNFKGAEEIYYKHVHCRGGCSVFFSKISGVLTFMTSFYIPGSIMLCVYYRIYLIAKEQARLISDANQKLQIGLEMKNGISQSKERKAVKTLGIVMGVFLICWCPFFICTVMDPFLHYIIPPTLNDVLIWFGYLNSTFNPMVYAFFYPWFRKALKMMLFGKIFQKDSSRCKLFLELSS
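Material: RD-HGA16 CHO cells with stable hTAAR1 and Gα16; Dosing: single nominal final test compound concentration of 3 µM; Schedule: seeding 17-24 h prior, 75-min 37 °C, 30-min RT dye loading; Detection: kinetic Fluo-8 calcium fluorescence measurement; Measure: % inhibition from peak post-agonist over basal fluorescence ratio; Benchmarks: vehicle and agonist controls.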
OXTR potentiator = human OXTR potentiation | CHO-OTR cells, Fluo-8 calcium fluorescence, potentiator mode; 0% = oxytocin EC15, 100% = EC100 | activation, % at 3 µM | 320,000 compounds, 0.061% hits | AID 2445;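 active means activation above that plate's cutoff, the mean activation of tested compounds plus 3 SD, cut at about 6.6% in these data, passing the limit was not always enough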;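 further: 100% uses oxytocin at 75 nM as the full agonist control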
Target sequence (P30559 whole entry, looked up): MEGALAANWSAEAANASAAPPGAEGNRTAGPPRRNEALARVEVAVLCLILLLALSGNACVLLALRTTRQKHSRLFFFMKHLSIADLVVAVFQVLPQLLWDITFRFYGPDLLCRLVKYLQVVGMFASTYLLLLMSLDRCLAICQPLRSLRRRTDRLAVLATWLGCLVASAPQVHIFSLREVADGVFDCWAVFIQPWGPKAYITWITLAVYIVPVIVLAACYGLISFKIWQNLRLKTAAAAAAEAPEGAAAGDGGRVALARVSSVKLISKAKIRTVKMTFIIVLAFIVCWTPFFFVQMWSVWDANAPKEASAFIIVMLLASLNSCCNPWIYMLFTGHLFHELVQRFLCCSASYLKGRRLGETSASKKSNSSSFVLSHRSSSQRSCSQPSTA
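System: human OTR in CHO cells; Also added: sub-maximal oxytocin, roughly EC15; Timing: compound 6 min at room temperature before oxytocin, 100 s read; Technique: Fluo-8 intracellular calcium fluorescence, ex 470-495, em 515-575 nm; Controls: oxytocin EC15 low and EC100 high; Replication: singlicate.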
V1R ag counter = counter-screen for oxytocin receptor agonists: human V1a receptor agonists. activation, % at 3 µM. CHO-V1R cells, Fluo-8 calcium fluorescence, agonist mode; 0% DMSO, 100% 3 nM vasopressin. 320,000 compounds, 0.25% hits. P37288;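 active means activation above the mean activation of all tested compounds plus 3 SD, per screening run, cut at about 20% in these data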;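 further: signal is peak over basal fluorescence ratio across a 100 second FLIPR read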
OXTR ag = human OXTR agonism | CHO-OTR cells, Fluo-8 calcium fluorescence; normalized: DMSO 0%, oxytocin 100% | activation, % at 3 µM | 320,000 compounds, 0.32% hits | AID 2435;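 active means activation above the mean of all tested compounds plus 3 SD, cutoff set per screening run, cut at about 20% in these data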;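 further: peak over basal fluorescence ratio from a 100 s FLIPR kinetic read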
TAAR1 agonist = agonists of human TAAR1. CHO RD-HGA16 TAAR1, Fluo-8 calcium fluorescence; vehicle wells 0%, saturating PEA agonist 100%. activation, % at 3 µM. 360,000 compounds, 0.99% hits;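 active means activation above the mean activation of all test compounds in the run plus 3 SD, cut at about 38% in these data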
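Assay system: CHO-derived RD-HGA16 cells with stable Gα16 and human TAAR1; timing: 17-24 h seeding, 75 min 37 °C dye, 30 min RT; read-out: % activation from peak over basal fluorescence ratio, DMSO-to-PEA scaled; measured by: kinetic Fluo-8 calcium fluorescence; benchmarks: low control DMSO, high control PEA (EC100); doses: 3 µM single concentration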
TAAR1 ag confirm = confirmation of human TAAR1 agonists. shares compounds with TAAR1 agonist. CHO RD-HGA16 TAAR1, Fluo-8 calcium fluorescence; scaled: DMSO 0%, maximal phenethylamine 100%. activation, % at 3 µM. 2,400 compounds, 82% hits. AID 651783;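 active means activation above a cutoff set at the run's mean compound activation plus 3 SD, cut at about 39% in these data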
Ga16 ag counter = nonselective agonism, TAAR1 counter-screen; AID 651787; CHO-Ga16 parental, Fluo-8 calcium fluorescence; normalized to maximal ATP response, DMSO zero; shares compounds with TAAR1 agonist; activation, % at 3 µM; 2,400 compounds, 50% hits;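 active means activation above the run cutoff, the mean activation over all tested wells plus 3 SD, cut at about 12% in these data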;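 further: 0% = DMSO wells and 100% = maximal ATP response on the peak over basal ratio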
TAAR1 desensitize = counter-screen for human TAAR1 agonists: agonists that desensitize TAAR1. shares compounds with TAAR1 agonist. 2,400 compounds, 46% hits. inhibition, % at 3 µM. CHO RD-HGA16 hTAAR1, Fluo-8 calcium, beta-PEA response inhibition. AID 651951;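 active means inhibition above the run cutoff, the mean inhibition of all test compounds plus 3 SD, cut at about 49% in these data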;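 further: beta-PEA stimulus applied at its EC80; loss of beta-PEA calcium signal after compound pretreatment read as receptor desensitization; 0% = DMSO with beta-PEA at EC80 and 100% = DMSO alone without agonist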
Ga16 nonsel ant = nonselective Ga16 antagonist in TAAR1 agonist counter-screen; shares compounds with TAAR1 agonist; CHO-Ga16 ATP-induced calcium, Fluo-8 fluorescence; inhibition, % at 3 µM; 2,400 compounds, 39% hits; AID 651952;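 active means inhibition above the plate's mean compound inhibition plus 3 SD, computed per plate, cut at about 22% in these data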;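 further: 0% = EC80 ATP with DMSO and 100% = DMSO wells without ATP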
* = called active by the depositor; nt = no result given; ! = not active in a repeat. Most compounds without a hit are left out; they make up all but 2.3% or so of the library.

SMILES	TAAR1 antag	OXTR potentiator	V1R ag counter	OXTR ag	TAAR1 agonist	TAAR1 ag confirm	Ga16 ag counter	TAAR1 desensitize	Ga16 nonsel ant
Cc1ccccc1OCCC(=O)Nc1ccc(N2CCOCC2)cc1N1CCOCC1	4.0	2.4	-1.1	-1.3	-0.6	nt	nt	nt	nt
O=C(NCc1ccccc1)C(c1ccc(F)cc1)N(Cc1ccco1)C(=O)c1ccccn1 (stereo unspecified)	40.2	-8.5	16.8	-1.0	16.0	nt	nt	nt	nt
Cn1cc([C@]2(O)C(=O)Nc3ccc(Br)cc32)c2ccccc21	6.7	nt	nt	nt	9.6	nt	nt	nt	nt
COC(=O)c1ccc(NS(=O)(=O)c2ccc3c(c2)n(C)c(=O)n3C)cc1	23.7	-17.0	5.4	8.6	2.5	nt	nt	nt	nt
CCC1(c2ccc(F)cc2)NC(=O)N(CC(=O)Nc2ccccc2Cl)C1=O (stereo unspecified)	17.2	-15.3	22.0*	22.9*	80.2*	72.0*	35.8*	32.7	18.7
NS(=O)(=O)c1ccc(CCNC(=O)COC(=O)CCc2ccccc2)cc1	-4.0	-18.7	-0.1	0.1	9.3	nt	nt	nt	nt
COc1ccc(CNCCNC(=O)c2nonc2N)cc1OC	1.4	3.0	0.7	1.8	15.0	nt	nt	nt	nt
Cc1ccc(S(=O)(=O)Cc2ccc(C(=O)N3CCN(c4cc(C)ccc4C)CC3)o2)cc1	2.1	2.9	0.0	-1.0	8.0	nt	nt	nt	nt
COc1ccccc1N(CCC#N)C(=O)COC(=O)CCC(=O)c1ccc(F)cc1	-9.2	-0.2	2.8	4.5	5.2	nt	nt	nt	nt
CCCCCCCCN1C(=O)[C@H](CC(=O)NCCc2ccccc2OC)C[C@@]2(C(=O)OCC)CCCC=C12	-1.8	nt	nt	nt	56.2*	56.5*	2.0	24.7	10.2
O=C1c2cccc3c(N4CCCCC4)ccc(c23)C(=O)N1c1ccccc1O	64.5*	-35.6	40.6*	43.1*	130.1*	23.9	33.3*	36.0	49.8*
CCOC(=O)C1CCCN(C(=O)COc2ccc(C(=O)c3ccccc3)cc2)C1 (stereo unspecified)	-9.5	nt	nt	nt	2.5	nt	nt	nt	nt
Cc1ccc(N(C(=O)c2csnn2)C(C(=O)NC2CCCCC2)c2ccccn2)cc1C (stereo unspecified)	-24.6	-4.5	0.0	0.2	1.4	nt	nt	nt	nt
CCCCN(C)C(=O)c1ccc(Nc2nc(C(N)COCc3ccccc3)cs2)nc1 (stereo unspecified)	2.4	nt	nt	nt	1.4	nt	nt	nt	nt
O=c1[nH]c(=O)n(Cc2ccco2)c2c1C(C(F)(F)F)(C(F)(F)F)N=C(CCC1CCCCC1)N2	25.9	-8.3	8.1	11.2	58.5*	37.8*	21.4*	56.4*	34.9*
Cc1cccc(NC(=O)CSc2nnc(-c3cc(C)n(-c4ccccc4)c3C)o2)c1C	7.6	-9.7	1.5	0.4	-1.5	nt	nt	nt	nt
CCOC(=O)[C@]12CCC=C1N(Cc1cccc3ccccc13)C(=O)[C@H](CC(=O)NCCc1ccccc1OC)C2	34.6	nt	nt	nt	55.1*	69.9*	1.2	45.9	14.3
N=c1c2c(-c3ccccc3)c(-c3ccccc3)n(Cc3ccccc3)c2ncn1CCO	-14.7	-16.5	11.7	3.5	59.4*	49.5*	20.2*	14.7	11.9
CCOc1cccc(NC(=O)c2ccc(S(=O)(=O)N(C)C)cc2)c1	-8.2	-5.3	1.7	-0.1	2.8	nt	nt	nt	nt
Cc1cc(Br)cn2c(Cc3ccccc3C(F)(F)F)c(-c3ccco3)nc12	-14.3	nt	nt	nt	1.1	nt	nt	nt	nt
O=C(Cc1ccccc1)NC(=S)Nc1cc(C(F)(F)F)ccc1Cl	49.3*	-13.4	12.3	1.3	53.2*	49.0*	20.4*	38.9	18.7
O=C1CC(c2ccccc2)CC(O)=C1C=NCCc1ccccc1 (stereo unspecified)	27.6	-13.8	-0.6	-1.2	66.7*	71.7*	5.7	43.9	15.8
Cc1ccccc1NC(=O)c1ccc(C)c(S(=O)(=O)Nc2ccccn2)c1	-9.3	-5.7	0.4	-0.9	5.9	nt	nt	nt	nt
CC(Sc1ccccc1)C(=O)NN=C1CCCCCCC1 (stereo unspecified)	8.0	-6.9	-1.4	-1.1	4.7	nt	nt	nt	nt
CCc1c(-c2ccc(F)cc2)ncn1CCc1ccccc1OC	-24.5	nt	nt	nt	3.1	nt	nt	nt	nt
SMILES	TAAR1 antag	OXTR potentiator	V1R ag counter	OXTR ag	TAAR1 agonist	TAAR1 ag confirm	Ga16 ag counter	TAAR1 desensitize	Ga16 nonsel ant
O=C(C1CCCN(S(=O)(=O)c2cccc3nsnc23)C1)N1CCc2ccccc2C1 (stereo unspecified)	2.6	-16.8	5.5	5.2	46.7*	54.1*	9.7	42.7	22.7*
OC(c1ccccc1)(c1ccccc1)C1CCN(CCCOc2ccc(-c3ccncc3)cc2)CC1	53.1*	nt	nt	nt	41.8*	45.8*	26.9*	54.3*	36.2*
CCOc1ccc(-c2c(C(=O)N/N=C/c3cccs3)nnn2-c2nonc2N)cc1	21.2	-0.5	13.9	11.8	96.0*	126.8*	80.0*	60.0*	31.8*
O=C(CCc1nc(-c2ccccc2Cl)no1)NCCc1ccccc1	-8.7	-9.8	1.7	0.1	58.1*	67.8*	2.5	43.2	10.7
CCOC(=O)C1=CCN(S(=O)(=O)c2ccc(F)cc2)C1c1ccc(Cl)cc1 (stereo unspecified)	22.2	nt	nt	nt	0.0	nt	nt	nt	nt
COC(=O)c1c(-n2c(C)cc(C=O)c2C)sc2c1CCCC2	72.2*	2.8	-1.1	-1.7	40.7*	-3.9	0.5	0.4	3.1
CC(=O)Nc1nc(-c2ccc3c(c2)CCN3S(C)(=O)=O)cs1	8.3	-7.6	1.6	0.1	1.4	nt	nt	nt	nt
O=C(CC(Sc1ccc(Br)cc1)C(=O)O)c1ccc(F)cc1 (stereo unspecified)	-17.6	-8.2	0.9	0.6	2.5	nt	nt	nt	nt
CC/C(=C(\c1ccccc1)c1ccc(OCCN(C)C)cc1)c1ccccc1	-7.4	-8.0	1.7	1.2	39.0*!	46.5*	41.9*	27.4	37.8*
CCOC(=O)C(NCc1ccc(OC)cc1)(NC(C)=O)C(F)(F)F (stereo unspecified)	18.5	-8.9	-0.3	-0.2	-0.6	nt	nt	nt	nt
CCc1ccc(OCC(=O)NNC(=S)NC(=O)C2CCCCC2)c(Br)c1	42.8	-2.3	1.9	-0.5	79.5*	78.1*	47.1*	61.6*	45.4*
Cc1ccc(SCc2nc(-c3ccncc3)no2)cc1	-4.4	-13.6	3.5	4.9	52.2*	9.0	3.5	5.9	7.2
